Reference: ChEMBL document CHEMBL1914305, “Synthesis and structure-activity evaluation of isatin-β-thiosemicarbazones with improved selective activity toward multidrug-resistant cells expressing P-glycoprotein” (J Med Chem, 2011)

Legend:
[1] = Cytotoxicity against human KB-3-1 cells after 72 hrs by MTT assay; type: functional, cell-based; settings: KB 3-1, 72 h
In short: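 Grown in DMEM with 10% FBS. MTT assay: 4000 cells/well, 24 h settling, serial dilutions of drug, 72 h at 37 °C in 5% CO2. MTT in IMDM 4 h, then acidified ethanol 15 min, A570 with 690 nm background. Three experiments in triplicate. KB-V1-R comes from KB-V1 grown long-term drug-free.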

[2] = Cytotoxicity against vinblastine-selected human KBV1 cells after 72 hrs by MTT assay; type: functional, cell-based; settings: KB-V1, 72 h
In short: (§1)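 Grown in DMEM with 10% FBS. MTT assay: 4000 cells/well, 24 h settling, serial dilutions of drug, 72 h at 37 °C in 5% CO2. MTT in IMDM 4 h, then acidified ethanol 15 min, A570 with 690 nm background. IC50 is the concentration reducing absorbance to 50% of untreated control. Three experiments in triplicate. KB-V1-R comes from KB-V1 grown long-term drug-free.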

[3] = Selectivity ratio of IC50 for human KB-3-1 cells to IC50 for human KBV1 cells selected at 1 ug/mL vinblastine; type: functional
In short: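 Selectivity ratio: IC50 in the parental or empty-vector cells divided by IC50 in the P-gp-expressing cells (KB-V1, or ABCB1-transfected LLC-PK1). MTT assay: 4000 cells/well established for 24 h, then 72 h exposure to serially diluted drug at 37 °C, 5% CO2. MTT for 4 h, acidified ethanol lysis, A570 corrected at A690. IC50 is the concentration giving 50% of untreated absorbance, from at least three experiments.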

OVCAR-8 = test: Cytotoxicity against human OVCAR8 cells after 72 hrs by MTT assay; type: functional, cell-based; settings: OVCAR-8, 72 h
In short: (§2)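 Lines grown in RPMI with 10% FBS and 2 mM L-glutamine. MTT assay: 4000 cells/well attached 24 h before serially diluted drug, then 72 h exposure at 37 °C, 5% CO2. MTT in IMDM 4 h, lysis in acidified ethanol 15 min, absorbance 570 nm minus 690 nm. IC50 is the concentration halving untreated absorbance. Three independent experiments, each in triplicate.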

NCI/ADR-RES = test: Cytotoxicity against adriamycin-selected human NCI/ADR-RES cells after 72 hrs by MTT assay; type: functional, cell-based; in short: as §2
HEK293 [4] = test: Cytotoxicity against human HEK293 cells after 72 hrs by MTT assay; type: functional, cell-based; settings: HEK293, 72 h; in short: as §1
HEK293 [5] = test: Cytotoxicity against human HEK293 cells transfected with plasmid expressing MDR1 after 72 hrs by MTT assay; type: functional, cell-based; settings: HEK293, 72 h
In short: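 ABCB1-transfected HEK293 grown in DMEM with 10% FBS and 1 mg/mL G418. MTT assay: 4000 cells/well for 24 h, serial drug dilutions, 72 h at 37 °C, 5% CO2. MTT 4 h, acidified ethanol lysis, A570 corrected at 690 nm. IC50 at 50% of untreated absorbance. Three experiments in triplicate.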

[6] = Cytotoxicity against doxorubicin-selected human ZR-75B cells after 72 hrs by MTT assay; type: functional, cell-based; in short: as §2
NIH3T3 [7] = test: Cytotoxicity against mouse NIH/3T3 cells after 72 hrs by MTT assay; type: cell-based; settings: NIH3T3, 72 h; in short: as §1
NIH3T3 [8] = test: Cytotoxicity against mouse NIH/3T3 cells selected at 30 ug/ml vincristine after 72 hrs by MTT assay; type: functional, cell-based; settings: NIH3T3, 72 h, in the assay text read “30 ng/ml” for “30 ug/ml”; in short: as §1
NIH3T3 [9] = test: Cytotoxicity against mouse NIH/3T3 cells transfected with wild type p-glycoprotein ABCB1 selected at 600 ug/ml vincristine after 72 hrs by MTT assay; type: functional, cell-based; settings: NIH3T3, 72 h, in the assay text read “600 ng/ml” for “600 ug/ml”; in short: as §1
NIH3T3 [10] = test: Cytotoxicity against 2.4 ug/mL vincristine selected mouse NIH/3T3 cells transfected with P-gp Ser to Asp phosphorylation mutant after 72 hrs by MTT assay; type: functional, cell-based; settings: NIH3T3, 72 h; in short: as §1
NIH3T3 [11] = test: Cytotoxicity against mouse NIH/3T3 cells transfected with wild-type P-gp G185 after 72 hrs by MTT assay; type: functional, cell-based; settings: NIH3T3, 72 h; in short: as §1
NIH3T3 [12] = test: Cytotoxicity against mouse NIH/3T3 cells selected at 1 ug/mL colchicine after 72 hrs by MTT assay; type: functional, cell-based; settings: NIH3T3, 72 h; in short: as §1
[13] = Cytotoxicity against human Ew36 cells after 72 hrs by MTT assay; type: functional, cell-based; settings: Ew36, 72 h; in short: as §2
[14] = Cytotoxicity against human Ew36 cells selected at 120 ng/mL vincristine after 72 hrs by MTT assay; type: functional, cell-based; settings: Ew36, 72 h; in short: as §2
[15] = Cytotoxicity against human MES-SA cells after 72 hrs by MTT assay; type: functional, cell-based
In short: (§3)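 MES-SA and MES-SA/Dx5 lines kept in McCoy's 5A with 10% FBS. MTT assay: seeded at 4000 cells/well for 24 h, serial drug dilutions, 72 h at 37 °C and 5% CO2. MTT 4 h, acidified ethanol lysis, A570 corrected at 690 nm. IC50 is 50% absorbance versus untreated wells. Three separate experiments in triplicate.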

[16] = Cytotoxicity against adriamycin-selected human MES-SA cells after 72 hrs by MTT assay; type: functional, cell-based; in short: as §3
SW-620 [17] = test: Cytotoxicity against human SW620 cells after 72 hrs by MTT assay; type: functional, cell-based; settings: SW-620, 72 h; in short: as §2
SW-620 [18] = test: Cytotoxicity against human SW620 cells selected at 20 ng/mL adriamycin after 72 hrs by MTT assay; type: functional, cell-based; settings: SW-620, 72 h; in short: as §2
LLC-PK1 [19] = test: Cytotoxicity against pig LLC-PK1 cells transfected with empty vector after 72 hrs by MTT assay; type: cell-based; settings: Sus scrofa, LLC-PK1, 72 h
In short: (§4)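 LLC-PK1 empty-vector lines grown in M199 with 10% FBS; transfected lines also in 0.5 mg/mL G418. MTT assay: 4000 cells/well for 24 h, then serially diluted drug for 72 h at 37 °C, 5% CO2. MTT 4 h, acidified ethanol, A570 minus 690 nm. IC50 is 50% of untreated absorbance. Triplicate wells, three experiments.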

LLC-PK1 [20] = test: Cytotoxicity against pig LLC-PK1 cells after 72 hrs by MTT assay; type: cell-based; settings: Sus scrofa, LLC-PK1, 72 h; in short: as §4
CHO [21] = test: Cytotoxicity against CHO cells after 72 hrs by MTT assay; type: cell-based; settings: Cricetulus griseus
In short: (§5)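 CHO and colchicine-selected C5 cells kept in AlphaMEM with 10% FBS. MTT assay: 4000 cells/well settled 24 h, then serially diluted drug added. Incubated 72 h at 37 °C, 5% CO2. MTT in IMDM for 4 h, then acidified ethanol lysis for 15 min. Read A570, background-corrected at 690 nm. IC50 is the concentration giving 50% of untreated absorbance. Three experiments, each in triplicate.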

CHO [22] = test: Cytotoxicity against CHO cells selected at 1 ug/mL colchicine after 72 hrs by MTT assay; type: functional, cell-based; settings: Cricetulus griseus; in short: as §5

SMILES: CC(C)c1ccc(NC(=S)N/N=C2\C(=O)Nc3ccccc32)cc1
- IC50 [1]: 9.11 µM
- IC50 [2]: 1.09 µM
- Ratio IC50 [3]: 8.4

SMILES: O=C1Nc2ccccc2/C1=N/NC(=S)Nc1ccc(F)cc1
- IC50 [1]: 14.2 µM
- IC50 [2]: 1.92 µM
- Ratio IC50 [3]: 7.4

SMILES: O=C1Nc2ccccc2/C1=N/NC(=S)NC12CC3CC(CC(C3)C1)C2
- IC50 [1]: 3.16 µM
- IC50 [2]: 1.02 µM
- Ratio IC50 [3]: 3.1

SMILES: O=C1Nc2ccccc2/C1=N/NC(=S)NCc1ccccc1
- IC50 [1]: 11.7 µM
- IC50 [2]: 7.63 µM
- Ratio IC50 [3]: 1.5

SMILES: COc1ccccc1NC(=S)N/N=C1\C(=O)Nc2ccccc21
- IC50 [1]: 4.96 µM
- IC50 [2]: 2.69 µM
- Ratio IC50 [3]: 1.8

SMILES: O=C1Nc2ccccc2/C1=N/NC(=S)Nc1ccc(Cl)cc1
- IC50 [1]: 13.4 µM
- IC50 [2]: 4.99 µM
- Ratio IC50 [3]: 2.7

SMILES: O=C1Nc2ccccc2/C1=N/NC(=S)Nc1cc(F)c(F)c(F)c1
- IC50 [1]: 4.41 µM
- IC50 [2]: 2.15 µM
- Ratio IC50 [3]: 2.1

SMILES: CCCC1CCC(c2ccc(NC(=S)N/N=C3\C(=O)Nc4ccccc43)cc2)CC1 (centres undefined)
- IC50 [1]: 17.5 µM
- IC50 [2]: 11 µM
- Ratio IC50 [3]: 1.6

SMILES: O=C1Nc2ccccc2/C1=N/NC(=S)Nc1ccccc1Cl
- IC50 [1]: 2.22 µM
- IC50 [2]: 1.17 µM
- Ratio IC50 [3]: 1.9

SMILES: O=C1Nc2ccccc2/C1=N/NC(=S)Nc1cccc(Cl)c1
- IC50 [1]: 1.87 µM
- IC50 [2]: 0.64 µM
- Ratio IC50 [3]: 2.9

SMILES: CC(C)NC(=S)N/N=C1\C(=O)Nc2ccccc21
- IC50 [1]: 39.3 µM
- IC50 [2]: 10.2 µM
- Ratio IC50 [3]: 3.8

SMILES: COc1cccc2c1C(=O)c1c(O)c3c(c(O)c1C2=O)C[C@@](O)(C(=O)CO)C[C@@H]3O[C@H]1C[C@H](N)[C@H](O)[C@H](C)O1 [DOXORUBICIN]
- IC50 [2]: 4.7 µM
- IC50 (OVCAR-8): 0.14 µM
- IC50 (NCI/ADR-RES): 9.3 µM
- IC50 (HEK293 [4]): 0.01 µM
- IC50 (HEK293 [5]): 0.42 µM
- IC50 [6]: 2.02 µM
- IC50 (NIH3T3 [7]): 0.05 µM
- IC50 (NIH3T3 [8]): 0.08 µM
- IC50 (NIH3T3 [9]): 0.69 µM
- IC50 (NIH3T3 [10]): 17.5 µM
- IC50 (NIH3T3 [11]): 0.38 µM
- IC50 (NIH3T3 [12]): 1.58 µM
- IC50 [13]: 0.01 µM
- IC50 [14]: 0.24 µM
- IC50 [15]: 0.03 µM
- IC50 [16]: 0.87 µM
- IC50 (SW-620 [17]): 0.01 µM
- IC50 (SW-620 [18]): 0.24 µM
- IC50 (LLC-PK1 [19]): 0.2 µM
- IC50 (LLC-PK1 [20]): 19.7 µM
- IC50 (CHO [21]): 0.08 µM
- IC50 (CHO [22]): 9.7 µM

SMILES: O=C1Nc2ccccc2/C1=N/NC(=S)Nc1ccc(C(=O)O)cc1
- IC50 [1]: > 50 µM
- IC50 [2]: > 50 µM

SMILES: O=C1Nc2ccccc2/C1=N/NC(=S)NC1CCCCC1
- IC50 [1]: 9.14 µM
- IC50 [2]: 4.38 µM
- Ratio IC50 [3]: 2.1

SMILES: Cc1ccc(NC(=S)N/N=C2\C(=O)Nc3ccccc32)cc1C
- IC50 [1]: 4.37 µM
- IC50 [2]: 2.2 µM
- Ratio IC50 [3]: 2

SMILES: CCc1ccc(NC(=S)N/N=C2\C(=O)Nc3ccccc32)cc1
- IC50 [1]: 4.05 µM
- IC50 [2]: 1.34 µM
- Ratio IC50 [3]: 3

SMILES: Cc1ccc(NC(=S)N/N=C2\C(=O)Nc3ccccc32)cc1
- IC50 [1]: 24 µM
- IC50 [2]: 2.6 µM
- Ratio IC50 [3]: 9.2

SMILES: O=C1Nc2ccccc2/C1=N/NC(=S)Nc1c(F)cc(F)cc1F
- IC50 [1]: 38.4 µM
- IC50 [2]: 7.28 µM
- Ratio IC50 [3]: 5.3

SMILES: O=C1Nc2ccccc2/C1=N/NC(=S)Nc1ccccc1
- IC50 [1]: 3.53 µM
- IC50 [2]: 1.47 µM
- Ratio IC50 [3]: 2.4

SMILES: O=C1Nc2ccccc2/C1=N/NC(=S)Nc1ccc(O)cc1
- IC50 [1]: 35.8 µM
- IC50 [2]: 21.6 µM
- Ratio IC50 [3]: 1.7

SMILES: O=C1Nc2ccccc2/C1=N/NC(=S)Nc1cccc2ccccc12
- IC50 [1]: 5.12 µM
- IC50 [2]: 2.21 µM
- Ratio IC50 [3]: 2.3

SMILES: O=C1Nc2ccccc2/C1=N/NC(=S)Nc1ccc(Oc2ccccc2)cc1
- IC50 [1]: 5.72 µM
- IC50 [2]: 1.67 µM
- Ratio IC50 [3]: 3.4

SMILES: CCCCNC(=S)N/N=C1\C(=O)Nc2ccccc21
- IC50 [1]: 10.9 µM
- IC50 [2]: 5.69 µM
- Ratio IC50 [3]: 1.9

SMILES: O=C1Nc2ccccc2/C1=N/NC(=S)Nc1ccc2c(c1)CCC2
- IC50 [1]: 5.8 µM
- IC50 [2]: 2.85 µM
- Ratio IC50 [3]: 2

SMILES: O=C1Nc2ccccc2/C1=N/NC(=S)Nc1ccc(C(F)(F)F)cc1
- IC50 [1]: 8.59 µM
- IC50 [2]: 2.1 µM
- Ratio IC50 [3]: 4.1

SMILES: O=C1Nc2ccccc2/C1=N/NC(=S)Nc1cccnc1
- IC50 [1]: > 50 µM
- IC50 [2]: > 50 µM

SMILES: CNC(=S)N/N=C1\C(=O)Nc2ccccc21
- IC50 [1]: 35.3 µM
- IC50 [2]: 19.4 µM
- Ratio IC50 [3]: 1.8

SMILES: COc1cc(NC(=S)N/N=C2\C(=O)Nc3ccccc32)cc(OC)c1OC
- IC50 [1]: 11.1 µM
- IC50 [2]: 3.49 µM
- Ratio IC50 [3]: 3.2

SMILES: CN(C)c1ccc(NC(=S)N/N=C2\C(=O)Nc3ccccc32)cc1
- IC50 [1]: 6.95 µM
- IC50 [2]: 2.32 µM
- Ratio IC50 [3]: 3
